What was measured:
Trypanosoma brucei [1] = assay: In vitro growth inhibitory activity against Trypanosoma brucei strain K269; assay type: functional, organism-based
Trypanosoma brucei [2] = assay: In vitro growth inhibitory activity against Trypanosoma brucei strain K243 (As-10-3); assay type: functional, organism-based
Trypanosoma brucei [3] = assay: In vitro growth inhibitory activity against Trypanosoma brucei strain K243; assay type: functional, organism-based
Encephalitozoon cuniculi [4] = assay: In vitro growth inhibitory activity against Encephalitozoon cuniculi grown on RK-13 cells infected as a monolayer; assay type: functional, organism-based
Procedure, shortened: (§1)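 RK-13 monolayers were infected with E. cuniculi, with 50–80% of control cells infected. Compound was added to duplicate wells for 7 days, and drug-containing medium was replaced on days 3 and 6. On day 8, cells were fixed overnight, Giemsa-stained and counted by inverted microscope at 400× in five confluent fields (240 cells/field). Percentage of infected cells was compared with untreated controls. Values came from three to five growth curves.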

Trypanosoma brucei [5] = assay: In vitro growth inhibitory activity against Trypanosoma brucei strain LAB110; assay type: functional, organism-based
Encephalitozoon cuniculi [6] = assay: In vitro growth inhibitory activity against Encephalitozoon cuniculi grown on RK-13 cells infected as a monolayer at concentration of 100 uM; assay type: functional; procedure, shortened: as §1
Encephalitozoon cuniculi [7] = assay: In vitro growth inhibitory activity against Encephalitozoon cuniculi grown on RK-13 cells infected as a monolayer at concentration of 50 uM; assay type: functional; procedure, shortened: as §1
Encephalitozoon cuniculi [8] = assay: In vitro growth inhibitory activity against Encephalitozoon cuniculi grown on RK-13 cells infected as a monolayer at concentration of 250 uM; assay type: functional; procedure, shortened: as §1
Encephalitozoon cuniculi [9] = assay: In vitro growth inhibitory activity against Encephalitozoon cuniculi grown on RK-13 cells infected as a monolayer at concentration of 500 uM; assay type: functional; procedure, shortened: as §1

| IC50 (Trypanosoma brucei [3]) | IC50 (Trypanosoma brucei [5]) | Structure (SMILES) | IC50 (Trypanosoma brucei [1]) | IC50 (Trypanosoma brucei [2]) | IC50 (Encephalitozoon cuniculi [4]) | inhibition at 100 µM (Encephalitozoon cuniculi [6]) | inhibition at 50 µM (Encephalitozoon cuniculi [7]) | inhibition at 250 µM (Encephalitozoon cuniculi [8]) | inhibition at 500 µM (Encephalitozoon cuniculi [9]) |
| --- | --- | --- | --- | --- | --- | --- | --- | --- | --- |
| 18.5 µM | 22 µM | COc1ccccc1CNCCCNCCCCCCCNCCCNCc1ccccc1OC | 16.5 µM | 5.5 µM | – | – | 100% | – | – |
| – | – | N[C@@H]1C=C[C@@H](NCCCNCC2CCCC(CNCCCN[C@H]3C=C[C@H](N)C3)C2)C1 (some centres undefined) | – | – | – | 100% | – | – | – |
| > 100 µM | > 100 µM | CCNCCCNC1C=CC(N)CCC1 (centres undefined) | – | – | 36 µM | – | – | – | – |
| – | – | C(CNCC1CCC1)CNCC1CCCC(CNCCCNCC2CCC2)C1 (centres undefined) | – | – | – | – | – | 100% | – |
| – | – | N[C@H]1C=CC(NCCCNCC2CCCCCC2)CCC1 (some centres undefined) | – | – | – | 76% | – | – | – |
| > 100 µM | > 100 µM | N[C@H]1C=CC(NCCCNCC2CC2)C1 (some centres undefined) | – | – | 204 µM | – | – | – | – |
| 0.38 µM | 0.31 µM | CCNCCCNCCCCCCCNCCCNC[C@@H](C)CC | – | 0.79 µM | – | – | – | – | – |
| – | – | CC[C@H](C)CNCCCNCCCCCCCNCCCN | – | – | – | – | – | – | 87% |
| 0.04 µM | 0.031 µM | CCC(C)CNCCCNCCCCCCCNCCCNCC(C)CC (centres undefined) | – | 0.165 µM | – | – | 47% | – | – |
| > 100 µM | > 100 µM | CCNCCCNCC1CCCC(N)CC1 (centres undefined) | – | – | 232 µM | – | – | – | – |
| > 100 µM | > 100 µM | CCNCCCNCCCNCCCNCC [BIS(ETHYL)NORSPERMINE] | > 100 µM | > 100 µM | – | – | – | – | – |

| Structure (SMILES) | IC50 (Trypanosoma brucei [3]) | IC50 (Trypanosoma brucei [5]) | IC50 (Trypanosoma brucei [1]) | IC50 (Trypanosoma brucei [2]) | IC50 (Encephalitozoon cuniculi [4]) | inhibition at 100 µM (Encephalitozoon cuniculi [6]) | inhibition at 50 µM (Encephalitozoon cuniculi [7]) | inhibition at 250 µM (Encephalitozoon cuniculi [8]) | inhibition at 500 µM (Encephalitozoon cuniculi [9]) |
| --- | --- | --- | --- | --- | --- | --- | --- | --- | --- |
| c1ccc(-c2ccccc2CNCCCNCCCCCCCNCCCNCc2ccccc2-c2ccccc2)cc1 | 0.19 µM | 0.24 µM | 0.75 µM | 0.2 µM | 0.47 µM | – | – | – | – |
| c1ccc(CNCCCNCC2CCCC(CNCCCNCc3ccccc3)C2)cc1 (centres undefined) | 4.15 µM | 4.05 µM | 5.1 µM | 56 µM | – | 86% | – | – | – |
| C1CCCC(CNCCCNCC2CCCC(CNCCCNCC3CCCCCC3)C2)CC1 (centres undefined) | 14 µM | 3.25 µM | 1.71 µM | 2.15 µM | – | 100% | – | – | – |
| C(CNCC1CC1)CNCC1CCCC(CNCCCNCC2CC2)C1 (centres undefined) | 81.5 µM | 73 µM | > 100 µM | > 100 µM | – | 100% | – | – | – |
